{"source": "ChEMBL document CHEMBL1806443", "about": "“Novel imidazo[4,5-b]pyridine and triaza-benzo[c]fluorene derivatives: synthesis, antiproliferative activity and DNA binding studies” (Eur J Med Chem, 2011)", "key": {"[1]": {"tested_on": "SW-620", "assay": "Cell cycle arrest in human SW620 cells assessed as accumulation at subG1 phase at 5 uM after 48 hrs by propidium iodide staining based flow cytometeric analysis (reference value: 29.1 +/- 1.1%)", "assay_type": "functional", "method_in_brief": "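Cells seeded at 3 × 10^4 per well and treated 24 h later with 1, 5 or 10 µM for 24 and 48 h. Adherent and floating cells were pooled, washed in PBS and fixed in 70% ethanol. They were then stained with propidium iodide 10 µg/mL plus RNase A 0.2 µg/mL. Flow cytometry counted 10000 events; each point was run in triplicate; significance was taken at p < 0.05.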"}, "[2]": {"tested_on": "SW-620", "assay": "Cell cycle arrest in human SW620 cells assessed as accumulation at subG1 phase at 1 uM after 24 hrs by propidium iodide staining based flow cytometeric analysis (reference value: 18 +/- 1%)", "assay_type": "functional"}, "[3]": {"tested_on": "MIA PaCa-2", "assay": "Cell cycle arrest in human MIAPaCa2 cells assessed as accumulation at G2/M phase at 5 uM after 48 hrs by propidium iodide staining based flow cytometeric analysis (reference value: 14.3 +/- 1.8%)", "assay_type": "functional"}, "[4]": {"tested_on": "MIA PaCa-2", "assay": "Cell cycle arrest in human MIAPaCa2 cells assessed as accumulation at G2/M phase at 1 uM after 24 hrs by propidium iodide staining based flow cytometeric analysis (reference value: 19.5 +/- 3.9%)", "assay_type": "functional"}, "[5]": {"tested_on": "SW-620", "assay": "Cell cycle arrest in human SW620 cells assessed as accumulation at G2/M phase at 1 uM after 48 hrs by propidium iodide staining based flow cytometeric analysis (reference value: 16.1 +/- 0.9%)", "assay_type": "functional"}, "[6]": {"tested_on": "SW-620", "assay": "Cell cycle arrest in human SW620 cells assessed as accumulation at G2/M phase at 5 uM after 24 hrs by propidium iodide staining based flow cytometeric analysis (reference value: 22.3 +/- 2.9%)", "assay_type": "functional"}, "[7]": {"tested_on": "SW-620", "assay": "Cell cycle arrest in human SW620 cells assessed as accumulation at S phase at 10 uM after 48 hrs by propidium iodide staining based flow cytometeric analysis (reference value: 31.9 +/- 1%)", "assay_type": "functional"}, "[8]": {"tested_on": "SW-620", "assay": "Cell cycle arrest in human SW620 cells assessed as accumulation at S phase at 10 uM after 24 hrs by propidium iodide staining based flow cytometeric analysis (reference value: 48.4 +/- 1.4%)", "assay_type": "functional"}, "[9]": {"tested_on": "SW-620", "assay": "Cell cycle arrest in human SW620 cells assessed as accumulation at S phase at 5 uM after 24 hrs by propidium iodide staining based flow cytometeric analysis (reference value: 48.4 +/- 1.4%)", "assay_type": "functional"}, "[10]": {"tested_on": "SW-620", "assay": "Cell cycle arrest in human SW620 cells assessed as accumulation at S phase at 1 uM after 24 hrs by propidium iodide staining based flow cytometeric analysis (reference value: 48.4 +/- 1.4%)", "assay_type": "functional"}, "[11]": {"tested_on": "SW-620", "assay": "Cell cycle arrest in human SW620 cells assessed as accumulation at G1 phase at 10 uM after 48 hrs by propidium iodide staining based flow cytometeric analysis (reference value: 52.7 +/- 0.9%)", "assay_type": "functional"}, "[12]": {"tested_on": "SW-620", "assay": "Cell cycle arrest in human SW620 cells assessed as accumulation at G1 phase at 5 uM after 48 hrs by propidium iodide staining based flow cytometeric analysis (reference value: 52.7 +/- 0.9%)", "assay_type": "functional"}, "[13]": {"tested_on": "SW-620", "assay": "Cell cycle arrest in human SW620 cells assessed as accumulation at G1 phase at 1 uM after 48 hrs by propidium iodide staining based flow cytometeric analysis (reference value: 52.7 +/- 0.9%)", "assay_type": "functional"}, "[14]": {"tested_on": "SW-620", "assay": "Cell cycle arrest in human SW620 cells assessed as accumulation at G1 phase at 5 uM after 24 hrs by propidium iodide staining based flow cytometeric analysis (reference value: 29.3 +/- 1.5%)", "assay_type": "functional"}, "[15]": {"tested_on": "MIA PaCa-2", "assay": "Cell cycle arrest in human MIAPaCa2 cells assessed as accumulation at subG1 phase at 5 uM after 48 hrs by propidium iodide staining based flow cytometeric analysis (reference value: 46.8 +/- 0.7%)", "assay_type": "functional"}, "[16]": {"tested_on": "MIA PaCa-2", "assay": "Cell cycle arrest in human MIAPaCa2 cells assessed as accumulation at subG1 phase at 1 uM after 24 hrs by propidium iodide staining based flow cytometeric analysis (reference value: 48.7 +/- 0.7%)", "assay_type": "functional"}, "[17]": {"tested_on": "SW-620", "assay": "Antiproliferative activity against human SW620 cells after 72 hrs by MTT assay", "assay_type": "functional, cell-based", "settings": "Homo sapiens, SW-620, 72 h", "method_in_brief": "(§1)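 Monolayer cells in DMEM with 10% FBS, 2 mM L-glutamine, penicillin and streptomycin at 37 °C, 5% CO2. Seeded at 3000-6000 cells/well by doubling time on day 0. Five 10-fold dilutions (0.01–100 µM) were added and incubated 72 h. MTT read-out, converted to percentage growth. IC50 by linear regression between bracketing concentrations. Quadruplicate points, three independent experiments, ANOVA/Tukey p<0.05.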"}, "[18]": {"tested_on": "WI-38", "assay": "Antiproliferative activity against human WI38 cells at 0.1 to 10 uM after 72 hrs by MTT assay", "assay_type": "cell-based", "settings": "wi-38, 72 h", "method_in_brief": "as §1"}, "[19]": {"tested_on": "MIA PaCa-2", "assay": "Cytostatic activity against human MIAPaCa2 cells at 1 to 10 uM after 72 hrs by MTT assay", "assay_type": "functional, cell-based", "method_in_brief": "(§2)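 Monolayers in DMEM with 10% FBS, 2 mM L-glutamine, penicillin and streptomycin (37 °C, 5% CO2) were seeded at 3000–6000 cells/well on day 0. Five 10-fold dilutions (0.01–100 µM) were added, followed by 72-h incubation and MTT read-out. Absorbances were converted to percentage growth by the NIH formulae. Each point was run in quadruplicate in three experiments; ANOVA with Tukey test.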"}, "[20]": {"tested_on": "HEp-2", "assay": "Cytostatic activity against human Hep2 cells at 1 to 10 uM after 72 hrs by MTT assay", "assay_type": "functional, cell-based", "method_in_brief": "as §2"}, "[21]": {"tested_on": "Nucleic Acid", "assay": "Binding affinity to calf thymus DNA assessed as change in melting temperature at compound to polynucleotide ratio of 0.2 by UV-VIS spectroscopic analysis", "assay_type": "nucleic-acid assay", "settings": "Bos taurus", "method_in_brief": "(§3)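 ct-DNA alone or with compound at set r = [compound]/[polynucleotide], in cacodylate buffer pH 7.0, I = 0.05 mol dm^-3. Absorbance at 260 nm followed against temperature, ligand absorbance subtracted, curves normalized. Tm is the transition midpoint, from the first-derivative maximum or by tangent method. ΔTm = Tm(complex) − Tm(free DNA), mean of ≥2 runs, error ±0.5 °C.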"}, "[22]": {"tested_on": "Nucleic Acid", "assay": "Binding affinity to calf thymus DNA assessed as change in melting temperature at compound to polynucleotide ratio of 0.1 by UV-VIS spectroscopic analysis", "assay_type": "nucleic-acid assay", "settings": "Bos taurus", "method_in_brief": "as §3"}, "[23]": {"tested_on": "Nucleic Acid", "assay": "Binding affinity to calf thymus DNA assessed as hypochromic changes at 347 nm wavelength by UV-Vis spectrophotometric titrations", "assay_type": "nucleic-acid assay", "settings": "Bos taurus", "method_in_brief": "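UV/Vis titration: aliquots of ct-DNA (concentration as phosphate) added to compound solution in sodium cacodylate buffer pH 7.0, I = 0.05 mol dm^-3, 1 cm quartz cuvettes. Hypochromism followed at band maxima. Compound absorbance linear up to 2.0 × 10^-5 mol dm^-3. Binding data fitted by the Scatchard equation.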"}, "[24]": {"tested_on": "SW-620", "assay": "Induction of apoptosis in human SW620 cells assessed as morphological change at 5 to 10 uM after 24 to 48 hrs by microscopic analysis", "assay_type": "functional, cell-based", "method_in_brief": "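Cells were seeded at 3 × 10^4 per well and exposed 24 h later to 1, 5 or 10 µM for 24 and 48 h. Apoptotic morphology (cell shrinkage, chromatin condensation) was scored by inverted light microscopy at 200× magnification.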"}, "[25]": {"tested_on": "Nucleic Acid", "assay": "Binding affinity to calf thymus DNA assessed as UV/Vis spectral change at compound to DNA ratio of 0.44 by UV/Vis titrations", "settings": "Bos taurus"}}, "note": "pIC50: −log10 of the molar value. Activity calls are given as the source filed them. The calls are words filed in the database; no cut-off is given here."}
{"compound": "Cl.c1cnc2nc3ccc4ccc(C5=NCCN5)cc4n3c2c1", "values": [{"measurement": "Activity", "setting": "[1]", "value": 47.6, "unit": "%"}, {"measurement": "Activity", "setting": "[2]", "value": 14.3, "unit": "%"}, {"measurement": "Activity", "setting": "[3]", "value": 20.8, "unit": "%"}, {"measurement": "Activity", "setting": "[4]", "value": 21.3, "unit": "%"}, {"measurement": "Activity", "setting": "[5]", "value": 19.4, "unit": "%"}, {"measurement": "Activity", "setting": "[6]", "value": 2.1, "unit": "%"}, {"measurement": "Activity", "setting": "[7]", "value": 41.8, "unit": "%"}, {"measurement": "Activity", "setting": "[8]", "value": 47.3, "unit": "%"}, {"measurement": "Activity", "setting": "[9]", "value": 11.8, "unit": "%"}, {"measurement": "Activity", "setting": "[10]", "value": 27.2, "unit": "%"}, {"measurement": "Activity", "setting": "[11]", "value": 39.9, "unit": "%"}, {"measurement": "Activity", "setting": "[12]", "value": 90.9, "unit": "%"}, {"measurement": "Activity", "setting": "[13]", "value": 35.1, "unit": "%"}, {"measurement": "Activity", "setting": "[14]", "value": 86.1, "unit": "%"}, {"measurement": "Activity", "setting": "[15]", "value": 56.6, "unit": "%"}, {"measurement": "Activity", "setting": "[16]", "value": 57.8, "unit": "%"}, {"measurement": "pIC50", "setting": "[17]", "value": 6.19}, {"measurement": "Activity", "setting": "[18]", "value": "Toxic"}, {"measurement": "Activity", "setting": "[19]", "value": "Active"}, {"measurement": "Activity", "setting": "[20]", "value": "Active"}, {"measurement": "ΔTm", "setting": "[21]", "value": 5.1, "unit": "°C"}, {"measurement": "ΔTm", "setting": "[22]", "value": 2.7, "unit": "°C"}, {"measurement": "Activity", "setting": "[23]", "value": 45, "unit": "%"}, {"measurement": "Activity", "setting": "[24]", "value": "Active"}, {"measurement": "log Ks", "setting": "[25]", "value": 5.4}]}
